According to PubChem BioAssay:
Results filed as inconclusive are left out.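 Rule for the calls, unless noted: active = viability increase at or above a cutoff of the median across tested compounds plus 3 SD (cut at about 8.5% in these data, passing the limit was not always enough); inconclusive = some gains above the cutoff, reason not given; inactive = the rest.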

Legend:
[1] = OD615 S. cerevisiae growth inhibition, permissive medium, pilot counter-assay, permissive growth control for S. cerevisiae lifespan shortening project (AID 705;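 active = growth inhibition above 25% in both replicates, a cutoff set 3 SD above the mean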); details: OD615, 24 h, at 10 µM, stronger effect = higher value
How it was run: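 System: S. cerevisiae with engineered DeaD lifespan system / Measured by: absorbance (optical density) at 615 nm / Read-out: reduction in yeast growth (OD615) / Times: 4 h cell pre-growth, 24 h exposure at 30 °C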

[2] = Restrictive medium S. cerevisiae growth inhibition, OD615, pilot screen of yeast lifespan reduction project, restrictive growth control (AID 706;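 active = growth inhibition above a set limit, 3 SD over mean compound inhibition, in both replicates, cut at about 43% in these data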;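 note: modified DeaD lifespan yeast strain shifted to restrictive glucose medium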); details: OD615, 48 h, at 10 µM, stronger effect = higher value
How it was run: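 System: Engineered S. cerevisiae DeaD strain | Buffer or medium: Glucose-based CSMM-D restrictive medium | Schedule: 4 h pre-incubation, 48 h exposure at 30 °C | Technique: Optical density at 615 nm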

[3] = viability gain of MRP-1-high H69AR cells under doxorubicin, pilot screen, MRP-1 activator project, CellTiter-Glo, duplicate (AID 807); details: H69AR viability with doxorubicin, CellTiter-Glo luminescence; at 10 µM; stronger effect = higher value;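 note: compound pretreatment 18-22 h then 72 h combined with doxorubicin; 0% = doxorubicin alone and 100% = vehicle without doxorubicin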
[4] = growth suppression of beta-catenin knockout HCT116, pilot screen, human colon tumor cells (AID 823;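 active = cell viability at or below a set limit in both duplicate runs, the limit being the all-compound median minus 4 SD, cut at about 23% in these data, passing the limit was not always enough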;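 note: 0% = wells killed by 20 µM Hyamine and 100% = untreated DMSO cell wells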); details: CellTiter-Glo, 60 h, at 10 µM, stronger effect = lower value
[5] = growth suppression of PTEN-deleted HCT116, pilot screen, cell-based, HCT116 clonal line, CellTiter-Glo (AID 824;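 active = viability at or below 27.92% in each of two runs, the all-compound median minus 4 SD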;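 note: 0% = 20 µM Hyamine control and 100% = vehicle cell control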); details: 60 h, at 10 µM, stronger effect = lower value
[6] = inhibitors of the yeast RAM network, pilot screen, dse1pr::URA3 reporter, 5-FOA selection (AID 869;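 active = inhibition over a set limit, the all-compound mean plus 3 SD, in both replicate runs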;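 note: 0% = DMSO wells with no growth and 100% = 10 µM 1-NA-PP1 with full growth; RAM network block rescues cells from 5-FOA so hits raise OD615 growth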); details: S. cerevisiae dse1pr::URA3 5-FOA growth, OD615, 2 d; at 10 µM; stronger effect = higher value; strain carries analog-sensitive mutant Cbk1 kinase
[7] = RAM signaling pathway blockade in yeast – S. cerevisiae, Pdr1DBD-CYC8 efflux-inhibited sensitized strain, primary screen (AID 1298;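 active = RAM network inhibition above 8.4% in each of two replicates, 3 SD over the compound average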;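 note: 0% = DMSO untreated cells without growth and 100% = 10 µM 1-NA-PP1 full growth; higher means more yeast growth rescued from 5-FOA killing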); details: S. cerevisiae cbk1-as DSE1-URA3 strain, 5-FOA growth OD615, 2 d; at 50 µM; stronger effect = higher value

CCOC(=O)Cn1c(=O)oc2cc(S(=O)(=O)NCc3ccccn3)ccc21
inactive: growth inhibition [1] -14% | growth inhibition [2] -21.4% | viability increase [3] -1.25% | viability [4] 105% | viability [5] 95.1% | inhibition [6] 1.79% | RAM network inhibition [7] 3.14%

CCCCOC(=O)Nc1ccccc1C(N)=O
inactive: growth inhibition [1] -16.1% | growth inhibition [2] -13% | viability increase [3] 0.35% | viability [4] 95.3% | viability [5] 102% | inhibition [6] 1.07% | RAM network inhibition [7] 1.72%

Cc1cc(C)c(OCC(=O)Nc2cccc(NC(=O)c3ccco3)c2)c(Br)c1
inactive: growth inhibition [1] -3.62% | growth inhibition [2] 4.23% | viability increase [3] -3.03% | viability [4] 56.1% | viability [5] 60.8% | inhibition [6] 0.45% | RAM network inhibition [7] 3.46%

CCOc1ccc(N=C2NC(=O)C(CC(=O)O)S2)cc1 (stereo not given)
inactive: growth inhibition [1] -5.86% | growth inhibition [2] 3% | viability increase [3] -0.06% | viability [4] 104% | viability [5] 101% | inhibition [6] 2.49% | RAM network inhibition [7] 2.45%

COCCSc1nc2c(c(=O)[nH]c(=O)n2C)n1CCC(C)C
inactive: growth inhibition [1] -19.7% | growth inhibition [2] -18.9% | viability increase [3] -1.88% | viability [4] 103% | viability [5] 97.3% | inhibition [6] 1.55% | RAM network inhibition [7] 2.8%

Cn1c(=O)c2cc(S(=O)(=O)NC(Cc3ccccc3)C(=O)NCc3ccco3)ccc2n(C)c1=O (stereo not given)
inactive: growth inhibition [1] -16.4% | growth inhibition [2] -11.4% | viability increase [3] -4.79% | viability [4] 101% | viability [5] 92% | inhibition [6] 2.81% | RAM network inhibition [7] 4.39%

COc1ccccc1NC(=O)c1ccc(S(=O)(=O)N2CCCC2)cc1
inactive: growth inhibition [1] -5.88% | growth inhibition [2] -5.9% | viability increase [3] 0.68% | viability [4] 114% | viability [5] 94.9% | inhibition [6] 2.33% | RAM network inhibition [7] 2.32%

CCOC(=O)Nc1sc(NS(=O)(=O)c2ccccc2)nc1C
inactive: growth inhibition [1] -10.4% | growth inhibition [2] 3.58% | viability increase [3] -0.61% | viability [4] 105% | viability [5] 104% | inhibition [6] 0.295% | RAM network inhibition [7] 2.87%

CCOC(=O)N1CCN(C(=O)C2CCN(C(=O)c3cc4sccc4n3CC)CC2)CC1
inactive: growth inhibition [1] -16.3% | growth inhibition [2] -18.7% | viability increase [3] -3.05% | viability [4] 91.7% | viability [5] 98.9% | inhibition [6] 0.825% | RAM network inhibition [7] 3.06%

OC(COc1ccccc1)Cn1cc(Br)cn1 (stereo not given)
inactive: growth inhibition [1] -3.63% | growth inhibition [2] -8.39% | viability increase [3] -0.64% | viability [4] 106% | viability [5] 96.1% | inhibition [6] 1.23% | RAM network inhibition [7] 0.93%

CCC(=O)Nc1ccc(C(=O)n2nc(C)cc2C)cc1
inactive: growth inhibition [1] 15.8% | growth inhibition [2] 7.33% | viability increase [3] -2.24% | viability [4] 103% | viability [5] 98.9% | inhibition [6] 1.12% | RAM network inhibition [7] -0.72%

C=CCn1c(SCCOC)nc2c1c(=O)[nH]c(=O)n2C
inactive: growth inhibition [1] 2.12% | growth inhibition [2] 0.43% | viability increase [3] -2.47% | viability [4] 99% | viability [5] 95% | inhibition [6] 0.665% | RAM network inhibition [7] -0.26%

NC(=O)C1(N2CCCCC2)CCN(C(=O)c2ccccc2)CC1
inactive: growth inhibition [1] -4.24% | growth inhibition [2] -19.4% | viability increase [3] -1.09% | viability [4] 103% | viability [5] 90.4% | inhibition [6] 0.21% | RAM network inhibition [7] 5.36%

Cc1ccc(OC(=O)CCC(=O)N2CCc3ccccc32)cc1
inactive: growth inhibition [1] -5.4% | growth inhibition [2] -2.35% | viability increase [3] -3.7% | viability [4] 89.6% | viability [5] 97.9% | inhibition [6] 2.2% | RAM network inhibition [7] 0.82%

COc1cccc(-n2c(Cc3cc(=O)[nH]c(=O)[nH]3)nnc2SC(C)C)c1
inactive: growth inhibition [1] -12.3% | growth inhibition [2] 8.2% | viability increase [3] -0.34% | viability [4] 103% | viability [5] 100% | inhibition [6] 1.71% | RAM network inhibition [7] 3.35%

COc1ccc(C2N(c3cc(Cl)ccc3OC)C(=O)C3CCCN32)cc1 (stereo not given)
inactive: growth inhibition [1] 2.4% | growth inhibition [2] -1.37% | viability increase [3] -1.89% | viability [4] 106% | viability [5] 96.9% | inhibition [6] 1.01% | RAM network inhibition [7] -0.42%

CC(=O)Nc1ccc(S(=O)(=O)N2CCN(c3cc(C)ccc3C)CC2)cc1
inactive: growth inhibition [1] -14.3% | growth inhibition [2] -36% | viability increase [3] -0.32% | viability [4] 85.7% | viability [5] 79.3% | inhibition [6] 3.58% | RAM network inhibition [7] 0.1%

CCOC(=O)C1CCCN(C(=O)Cn2nc(CC)n3c(cc4sccc43)c2=O)C1 (stereo not given)
inactive: growth inhibition [1] -3.41% | growth inhibition [2] -9.06% | viability increase [3] -0.92% | viability [4] 105% | viability [5] 105% | inhibition [6] 1.33% | RAM network inhibition [7] 8.75%

NC(=O)C1CCN(C(=O)c2cnn(-c3ccccc3)c2NC(=O)c2ccco2)CC1
inactive: growth inhibition [1] -2.77% | growth inhibition [2] 1.08% | viability increase [3] -4.39% | viability [4] 99.7% | viability [5] 98.8% | inhibition [6] 1.67% | RAM network inhibition [7] 5.39%

O=C(NCc1ccccn1)C1CCC(=O)N1C1CCCC1 (stereo not given)
inactive: growth inhibition [1] -0.9% | growth inhibition [2] 3.94% | viability increase [3] -0.45% | viability [4] 98.2% | viability [5] 98% | inhibition [6] 1.67% | RAM network inhibition [7] 4.67%

Cc1ccc(NC(=O)C(C)N2CCOCC2)c(C(=O)c2ccccc2)c1 (stereo not given)
inactive: growth inhibition [1] -11.7% | growth inhibition [2] -12.7% | viability increase [3] -1.7% | viability [4] 100% | viability [5] 99.5% | inhibition [6] 1.09% | RAM network inhibition [7] 3.04%

CC(Cc1c[nH]c2ccccc12)NC(=O)C1CCCNC1=O (stereo not given)
inactive: growth inhibition [1] -5.75% | growth inhibition [2] 8.45% | viability increase [3] -0.46% | viability [4] 99.4% | viability [5] 103% | inhibition [6] 1.27% | RAM network inhibition [7] 0.66%

Cc1cc(C)nc(NS(=O)(=O)c2ccc(Br)s2)c1
inactive: growth inhibition [1] -1.63% | growth inhibition [2] -7.46% | viability increase [3] -0.89% | viability [4] 95.9% | viability [5] 93.5% | inhibition [6] 0.28% | RAM network inhibition [7] 9.36%

O=C(Nc1nc2c(s1)COc1ccccc1-2)c1cccs1
inactive: growth inhibition [1] 0.91% | growth inhibition [2] -0.5% | viability increase [3] -4.13% | viability [4] 72.2% | viability [5] 71% | inhibition [6] 1.43% | RAM network inhibition [7] 3.54%

CC1CCCCN1S(=O)(=O)c1cccc2cccnc12 (stereo not given)
inactive: growth inhibition [1] 6.45% | growth inhibition [2] 16.5% | viability increase [3] -3.21% | viability [4] 96.8% | viability [5] 83.7% | inhibition [6] 0.47% | RAM network inhibition [7] 3.59%
